Test system: MS2 coat protein
Assay: apparent Kd, MS2 coat protein; higher = weaker binding; RNA-MaP array; FMN 200 µM where present
Summary of the method: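 The apparent Kd is reported as the median of filtered per-cluster binding-curve fits. To get these curves, designs transcribed by stalled E. coli RNA polymerase on Illumina sequencing-chip clusters were titrated with SNAP-549-labelled MS2 coat protein from 0.7 or 1.5 nM, doubling to 3 µM. Titrations were run without and then with constant ligand in 100 mM Tris-HCl pH 7.5, 80 mM KCl, 4 mM MgCl2, BSA, DTT, yeast tRNA and Tween-20, and green signal was normalised to red-channel RNA signal and control-cluster median Fmax.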

[1] = designed as: OFF switch for flavin mononucleotide, no ligand
[2] = ligand present: flavin mononucleotide, designed as: OFF switch for flavin mononucleotide
[3] = designed as: ON switch for flavin mononucleotide, no ligand
[4] = ligand present: flavin mononucleotide, designed as: ON switch for flavin mononucleotide

| Sequence | apparent Kd [1] [nM] | apparent Kd [2] [nM] | apparent Kd [3] [nM] | apparent Kd [4] [nM] |
| --- | --- | --- | --- | --- |
| AUGCUUCACACAGGAUAUUACAUGAGGAUCACCCAUGUUGGGCGGUAGCUCGAAAGAGCUACCGGUAAGAAGGGUGUGAAGCAU | 30.4 | 59.2 | – | – |
| GCACAUGAUACAGGAUAUGUUUAGGAUUUUAUAUACAGUUAUUUUAUUUUGACAGAAGGGUAUACAUGAGGAUCACCCAUGUGC | 87.2 | 58.1 | – | – |
| AAUUUACAGCUAGGAUAUACAUGAGGAUCACCCAUGUAACGAUCGGAUCUUAUGAUCGUGUCCGUGUAGAAGGAGCAAAUAAGA | 6.97 | 7.4 | – | – |
| GAAUAAUUGAUCCAUUUUUAAAACAUGAGGAUCACCCAUGUGCAGGAUAUCGAUAGUUUUAAAUUCGAGAAGGGCAAGAACUGU | 128 | 173 | – | – |
| AUUCAACAUGAGGAUCACCCAUGUGAGGAUAUCGUAUACUACUGUUGCAAUACUUAGACGAGAAGGCACACCGU | 18.9 | 25.1 | – | – |
| CCUAGUUGGUAAGGAUAUCCUACACUAUUCUGACCCGUGCAGGCUACAUGAGGAUCACCCAUGUGGGAGAAGGUGCGUCAACGU | 12.6 | 11.8 | – | – |
| AUGGGACAUGAGGAUCACCCAUGUCCGGUAUAUCGAGGAUAUGGGAUGCUCUUAAUGUAACCAGAAGGCGAUAAAA | – | – | 16.6 | 18.9 |
| UAUAUAUAGUAAGGAUAUGUAUAUAUAUUAUAAACAGAAGGUACUGACAUGAGGAUCACCCAUGUUUUAGUGUGGGCAUGUAGA | 75.1 | 96.1 | – | – |
| AUGGAUGUCACAGGAUAUGCUAUGGAUACCAUAGCAGAAGGGUGAUCCAUCCUAUGUAAAUACAUGAGGAUCACCCAUGUAUCC | – | – | 112 | 73.6 |
| CCAUUUCAGUAAGGAUAUAUAAACAUGACGAUACAUGAGGAUCACCCAUGUGUAGAAGGUACUAAUACAUAUAAUGCAAUGCUC | 20.4 | 17.2 | – | – |
| GGAUCGAAUGUGAGGAUAUGCUGGUCCUUGGAUCAGCAGAAGGCACAUGAGGAUCACCCAUGUCCUCUCGGUCC | 248 | 458 | – | – |
| CUCAGACAUGAGGAUCACCCAUGUUAGGAUAUAUAAAAGAGCGGCAGAGCGCUCUUCCAUAGAAGGAGCAGUGU | 27.2 | 27.7 | – | – |
| UAACAGACGCCUUACAUGAGGAUCACCCAUGUGGCCUUAACCAGAAGGCCCGGAAGAUGACUCAGGGAGGAUAUGGUUUAACAG | – | – | 349 | 57.3 |
| UUAAAUCAUGUAGGAUAUGCAUGGCGAAGCUACGCAGAAGGACAUGAGGAUCACCCAUGUUAUAGCGUCUGGAAACAGAUGCAA | 101 | 177 | – | – |
| AAACACGGACAUGAGGAUCACCCAUGUGGCGAAAGCCUUGGGAGAAGGCAGUAUGCAAAGCAUUCUGAGGAUAUCCAUACCGUG | – | – | 18.4 | 6.63 |
| AUUUUAAUAUAGGAUAUCGAAAUUAUUAUUUAACGAGAAGGAUGAACAUGAGGAUCACCCAUGUGGUAUCAUGG | 223 | 204 | – | – |
| AGGGAGUAAGGAUAUCGGAAAGGACACGAAAGUGACAAAGACGAGAAGGUACAUGAGGAUCACCCAUGUAAAAA | 21.3 | 20.1 | – | – |
| GGUUGGCGAGGAUAUACAUGAGGAUCACCCAUGUGGUCCUGUGGCUGAAAAAACCUUUGUAGAAGGCGCGGGUC | 197 | 262 | – | – |
| AGUUUUGUACAUGAGGAUCACCCAUGUUAAUAUGUGGUAGUCAGAAGGCAUUGUUAGUGUUUAUAUGAGGAUAUGAUUAUUCAG | – | – | 41.1 | 16.4 |
| ACGAGCAAGAUUAUUAUGAAUAAACAUGAGGAUCACCCAUGUAAGGAUAUGCAGUGGAAUACACUGCAGAAGGUACAUAGCUCG | 11.3 | 44.2 | – | – |
| CAUGUGUAAGGAUAUGACAAUGGUAUCUUCGGAUACCAUUGUCAGAAGGUACAUGAGGAUCACCCAUGUGGAUC | 441 | 103 | – | – |
| CAAACCAGAGGAUAUGCGCAUAGAUCAGACUUUGUUUCUGAACAUGAGGAUCACCCAUGUAGAAGGCUGUAAAC | 25.5 | 24.4 | – | – |
| UUGAAGAACUAAGGAUAUUGAAUACAUAUGUUUAACAUGAGGAUCACCCAUGUGGGUUGCGGUAUCGAGAAGGUAGAUUACUAG | – | – | 115 | 104 |
| GGAUCCAACACAGGAUAUGCUGGACUUUGUCCAGCAGAAGGGUGACAUGAGGAUCACCCAUGUAAUAGGAUCCAUAUAUUUAAU | – | – | 624 | 198 |
| UGGUACUAGGGAGGAUAUGGGAAGAUACAUGAGGAUCACCCAUGUUUAAGAAUGCCGAGAUGCAACUAGAAGGCCCUAGUACCU | – | – | 371 | 21.9 |
| AAUUGCCUAGGAUAUACUUGGGCCCGCUCAUACUCCAAUGGACAUGAGGAUCACCCAUGUAGAAGGAGGACCCA | 17.2 | 39.4 | – | – |
| AACAGUAGAGGAUAUACAUGAGGAUCACCCAUGUGAGAAUUACGUGGCGUACCACGAAGUAGAAGGCUACUGGA | 61.3 | 302 | – | – |
| GGAUAGGACAGAGGAUAUACGUGCUAGAGAUACUAGCACAAUUUCCUCACAUGAGGAUCACCCAUGUAGAAGGCUGUCCUAUCG | 6.08 | 26.3 | – | – |

| Sequence | apparent Kd [1] [nM] | apparent Kd [2] [nM] | apparent Kd [3] [nM] | apparent Kd [4] [nM] |
| --- | --- | --- | --- | --- |
| GCCAUCGCAUGAGGAUAUGCUCCGGUUUCCGGAGCAGAAGGCAUGUCGUAAGACAUGAGGAUCACCCAUGUAGUUAAGAUGGCA | – | – | 1100 | 54.7 |
| CGCACUAAACAUGAGGAUCACCCAUGUAACUAAGAGCUAGUCAGAAGGCAUAAUUAGUGAAUUAAUGAGGAUAUGAAUAGUGCG | – | – | 157 | 62.2 |
| UGUAUGGACAGAGGAUAUACGGAUAGGAUCUACUAUCAAACAAGUCCUACAUGAGGAUCACCCAUGUAGAAGGCUGUCCAUACU | 16.4 | 22.7 | – | – |
| GGACGUCACAUUAACAUGAGGAUCACCCAUGUCAAAAGACAUGAGGAUAUGGAUCCUAAUUGGAUCCAGAAGGCAUGGACGUCC | – | – | 664 | 33.4 |
| UCAUUUAAUACAGGAUAUGUUAGUAUACAGUUGAUUGGUUAUUACAUAAUAACAGAAGGGUAGAACAUGAGGAUCACCCAUGUA | – | – | 254 | 131 |
| ACAUGCAUAGCGAUAUGAUCGAGAGAUCAUGUCGCUAAAUUUAGAAGGACAUGAGGAUCACCCAUGUAGGAUAUGGGAGCAUGA | – | – | 44.7 | 11.1 |
| AUUUUGUGAGGAUAUUAGUUGUAGAAAAUUGUUAGUAUAGCUGAGAAGGCACAUGAGGAUCACCCAUGUACAUC | 18 | 57.9 | – | – |
| AAAAAACAUGAGGAUCACCCAUGUCCAAAAAAAAAAGGAUAUGCAAAAAAAAAAAAAAAAGCAGAAGGUUUAAAAA | – | – | 68.4 | 74.7 |
| GGAUAGGACAGAGGAUAUACGUGCUAGAGAUACUAGCUAAUAAUCCUUACAUGAGGAUCACCCAUGUAGAAGGCUGUCCUAUCG | 20 | 45.1 | – | – |
| UGAUCGAAAGAUCAUAGAUUCUGCUAGGAUAUGCAGAAGUUGCGAUUUACAUGAGGAUCACCCAUGUAGAAGGAGUAGAGUCUA | 7.16 | 7.16 | – | – |
| UGGUACAUGGGAGGAUAUGGGAAGUUAACAUGAGGAUCACCCAUGUUUGCCGAAAGGCAAAAGAACUAGAAGGCCCAUGUACCU | – | – | 23.1 | 16.4 |
| UGAUCGAGAGAUCUUAGAUUCUGGUAGGAUAUACAUUAAAAUAGCUUUACAUGAGGAUCACCCAUGUAGAAGGACUAGAGUCUA | 7.8 | 8.67 | – | – |
| GCACUGGAUGUAGGAUAUCAGGACGAUAAGUCCUGAGAAGGACAUGAGGAUCACCCAUGUCUCAAAUACCAGUGCAAUAAUAUA | 12.3 | 14.8 | – | – |
| UUCGCUGUGGUGUGGCGAGGCUCGUAAGAAGGGUGAUGCACAUGAGGAUCACCCAUGUAAGCCUUACAGGAUAUUGCUAGCCGA | – | – | 539 | 195 |
| CAAUUCCGAGGAUAUACAUGAGGAUCACCCAUGUCGGGCCUCAGCGUUUAGCGCGUAAGUAGAAGGUGGGUUUC | 30.4 | 41.1 | – | – |
| AAAACGUCAGGAUAUCCAAUAUAUGACAUGAGGAUCACCCAUGUUUCCACUCGUACCUCCGGAGAAGGGACAAAUA | 41.5 | 34 | – | – |
| GUAGCAUACCGAGGAUAUUCAUAUAAUAAGUAAACAUGAGGAUCACCCAUGUAGCGAAAGCCUUGGGAGAAGGCGGAAUGCUAC | – | – | 346 | 52 |
| CAUCCACGGUAGAAGGGACUAGGCACAUGAGGAUCACCCAUGUCCUUUCCCAACUUGUGCCGCGGUCAGGAUAUACCGGGUCGG | 12.5 | 20 | – | – |
| AUUUCGUUAGCAGGAUAUGGACAGGCCUGUCCGUAUUGAGUCAGUAACAUGAGGAUCACCCAUGUCCAGAAGGGCUCGAAGUAG | 8.06 | 13.9 | – | – |
| GUGUAGAUAGGAUAUGCUUUGAGCCUACGAAAGUACGCUCGACAUGAGGAUCACCCAUGUAGAAGGGUUUACAC | 119 | 58.9 | – | – |
| AAAAUGUGAGGAUAUGCGAAGGCGUCUGAUAGACGAGGCUAGCAGAAGGCACAUGAGGAUCACCCAUGUCCAAA | 40.3 | 60.3 | – | – |
| CCAUCGUGUGUGAGGAUAUGCUGGUCCUUGGAUCAGCAGAAGGCACAUGAGGAUCACCCAUGUGAAUACGGUGG | 18.6 | 29 | – | – |
| AUUACAAUUGUAUACAUGAGGAUCACCCAUGUCAAAAGUCAUGAGGAUAUGGUAUUGUAGUUAUUCCAGAAGGCAUAAAGCUAA | – | – | 29.2 | 16.4 |
| AUUUUGUCAGGAUAUGACUAGUAGCACGAAAGUGCUACUACUUAGAAGGGACAUGAGGAUCACCCAUGUAUUCC | 15.2 | 16.1 | – | – |
| UGACCCAUGACAUGAGAUGACAUGAGGAUCACCCAUGUUUACAAGGAUAUGUUGAUGAAACAUCAACAGAAGGUGUAAUGGGAU | 53.7 | 385 | – | – |
| AUACUCAUGUAAGGAUAUGCAGCCGAAACGGCUGCAGAAGGUACUAUAAUACAUGAGGAUCACCCAUGUCAAAAUAAACUAGUU | – | – | 155 | 36.5 |
| AUUUAAUUUAAUAAGAUCACAUGAGGAUCACCCAUGUAUAUAUAGGAUAUCAGCUCGAAUAGAGCUGAGAAGGAUAUAUACAUG | 47.4 | 41 | – | – |

— the EternaBench riboswitch data
